# Experimental data: article PMC4545378 (Cancer chemotherapy and pharmacology, 2015)
# Values joined by “and” are separate entries in the source; they are usually repeats but may differ in a detail not shown here. Equal values may be shown once. “Also recorded” adds a separate entry of the source. Read-outs that look alike come from different tables or passages of the source.
# Assays:
# [1] = cited from earlier work
# RXF-393 = conditions: mice, RXF-393 implanted subcutaneously or orthotopically under the renal capsule; cited from earlier work
# BEN blood partitioning = assay type: in vitro ADME, human; conditions: 50% RBCs in plasma, on ice
# Procedure, shortened: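 Blood (50% RBCs in plasma) held on ice with 1 mM disulfiram for 10 min, then dosed with test compound at 1000 ng/mL final. Blood sampled at 5–30 min and spun at 12,000 × g for 2 min; plasma acidified with H2SO4 and analysed by LC-MS/MS. Run in parallel in 100% plasma, in triplicate. Ratio taken as plasma-only concentration divided by plasma concentration from the 50%-RBC incubation.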
# CYP3A = conditions: preliminary experiments; cited from earlier work
# ALDH2 = biological target: T1, ALDH2 (Homo sapiens, UniProt P05091); experiment: Metabolism using purified ALDH isoforms: ALDH2; assay type: biochemical; conditions: purified ALDH2, BEN 1000 ng/mL
# T1 sequence (P05091 18-517): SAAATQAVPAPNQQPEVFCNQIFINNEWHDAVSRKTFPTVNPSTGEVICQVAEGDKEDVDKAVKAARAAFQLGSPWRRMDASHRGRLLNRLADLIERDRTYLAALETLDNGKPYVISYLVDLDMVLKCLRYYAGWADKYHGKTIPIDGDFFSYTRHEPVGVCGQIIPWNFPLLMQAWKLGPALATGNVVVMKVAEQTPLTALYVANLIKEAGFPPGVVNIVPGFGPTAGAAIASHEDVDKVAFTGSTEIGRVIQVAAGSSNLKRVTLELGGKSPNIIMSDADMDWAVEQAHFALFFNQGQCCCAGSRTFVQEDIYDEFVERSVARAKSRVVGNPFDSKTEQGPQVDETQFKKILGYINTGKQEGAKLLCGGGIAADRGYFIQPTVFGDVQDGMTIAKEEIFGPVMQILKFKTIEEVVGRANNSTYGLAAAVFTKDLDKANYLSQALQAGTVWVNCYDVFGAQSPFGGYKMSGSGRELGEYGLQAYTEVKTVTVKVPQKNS
# [2] = system: renal carcinoma cells (RCC); conditions: cited from earlier work
# lysed RBCs = experiment: BEN in lysed blood; assay type: in vitro ADME, human
# Procedure, shortened: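 10% RBCs in plasma lysed by three freeze-thaw cycles and incubated at 37 °C alongside unlysed cells. Test compound added at 10 μg/mL final; sampled at 5, 60, 120 and 180 min. In a cofactor arm, NADH or NADPH (500 μM final) was added to lysed RBCs and sampling ran from 5 to 120 min. Parent quantified by LC-MS/MS.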
# RBCs [3] = experiment: Effect of RBC concentration on BEN metabolism; assay type: in vitro ADME, human; conditions: BEN 10 μg/mL, 37 °C
# Procedure, shortened: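 RBCs taken from the bottom of the packed layer, avoiding the buffy coat, and resuspended in plasma at 0, 0.1, 1 and 10%. Test compound spiked at 10 μg/mL and incubated at 37 °C in a shaking bath. Aliquots taken from 0 to 360 min and at 24 h; remaining parent measured by LC-MS/MS.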
# [4] = but not plasma; cited from earlier work
# ALDH5A1 = biological target: T2, ALDH5A1 (Homo sapiens, UniProt P51649); experiment: Metabolism using purified ALDH isoforms: ALDH5A1; assay type: biochemical; conditions: purified ALDH5A1, BEN 1000 ng/mL
# T2 sequence (P51649 48-535): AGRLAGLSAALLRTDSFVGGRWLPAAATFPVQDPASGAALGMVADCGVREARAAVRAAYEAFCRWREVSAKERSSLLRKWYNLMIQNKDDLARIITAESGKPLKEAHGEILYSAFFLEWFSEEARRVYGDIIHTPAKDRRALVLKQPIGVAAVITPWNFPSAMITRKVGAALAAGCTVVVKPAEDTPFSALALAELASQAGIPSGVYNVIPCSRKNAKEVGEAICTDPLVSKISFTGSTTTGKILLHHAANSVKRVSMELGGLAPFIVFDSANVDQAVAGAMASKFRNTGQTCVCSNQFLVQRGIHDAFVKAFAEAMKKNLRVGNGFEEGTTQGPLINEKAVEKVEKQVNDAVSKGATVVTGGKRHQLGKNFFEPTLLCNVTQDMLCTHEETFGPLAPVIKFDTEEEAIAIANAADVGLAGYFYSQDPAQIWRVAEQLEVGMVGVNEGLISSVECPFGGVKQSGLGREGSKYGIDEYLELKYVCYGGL
# RBCs [5] = assay type: in vitro ADME, human; conditions: 10% RBCs, all incubations (with and without CO or N2), BEN 3 μg/mL
# [6] = humans, after 9 mg/m^2; cited from earlier work
# RBCs [7] = experiment: Apparent Vmax and Km determination in 10% RBCs in plasma; assay type: in vitro ADME, human
# ALDH3A1 = biological target: T3, ALDH3A1 (Homo sapiens, UniProt P30838); experiment: Metabolism using purified ALDH isoforms: ALDH3A1; assay type: biochemical; conditions: purified ALDH3A1, BEN 1000 ng/mL
# T3 sequence (P30838 1-453): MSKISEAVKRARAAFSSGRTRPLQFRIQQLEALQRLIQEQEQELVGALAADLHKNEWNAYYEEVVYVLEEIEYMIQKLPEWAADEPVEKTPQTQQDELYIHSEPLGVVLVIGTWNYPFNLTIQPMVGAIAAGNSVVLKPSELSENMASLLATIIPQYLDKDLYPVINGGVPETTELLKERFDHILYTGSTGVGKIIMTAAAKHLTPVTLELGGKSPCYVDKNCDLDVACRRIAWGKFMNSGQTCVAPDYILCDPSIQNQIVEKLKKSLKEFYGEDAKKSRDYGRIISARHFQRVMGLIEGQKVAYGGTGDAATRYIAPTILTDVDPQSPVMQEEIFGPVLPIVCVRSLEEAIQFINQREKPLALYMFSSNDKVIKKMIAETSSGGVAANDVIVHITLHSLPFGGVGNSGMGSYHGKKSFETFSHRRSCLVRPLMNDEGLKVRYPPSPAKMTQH
# [8] = mice, after 20 mg/kg BEN; cited from earlier work
# RBCs [9] = experiment: BEN metabolism in 10% RBCs with ALDH and AO inhibitor; assay type: in vitro ADME, human; conditions: for inhibition of BEN metabolism (conversion of BEN to BA) in RBC: 10% RBCs in plasma, inhibitor 150 μM
# purified human ALDH1A1 = biological target: T4, purified human ALDH1A1 (Homo sapiens, UniProt P00352); experiment: Metabolism using purified ALDH isoforms: ALDH1A1; assay type: biochemical
# T4 sequence (P00352 1-501): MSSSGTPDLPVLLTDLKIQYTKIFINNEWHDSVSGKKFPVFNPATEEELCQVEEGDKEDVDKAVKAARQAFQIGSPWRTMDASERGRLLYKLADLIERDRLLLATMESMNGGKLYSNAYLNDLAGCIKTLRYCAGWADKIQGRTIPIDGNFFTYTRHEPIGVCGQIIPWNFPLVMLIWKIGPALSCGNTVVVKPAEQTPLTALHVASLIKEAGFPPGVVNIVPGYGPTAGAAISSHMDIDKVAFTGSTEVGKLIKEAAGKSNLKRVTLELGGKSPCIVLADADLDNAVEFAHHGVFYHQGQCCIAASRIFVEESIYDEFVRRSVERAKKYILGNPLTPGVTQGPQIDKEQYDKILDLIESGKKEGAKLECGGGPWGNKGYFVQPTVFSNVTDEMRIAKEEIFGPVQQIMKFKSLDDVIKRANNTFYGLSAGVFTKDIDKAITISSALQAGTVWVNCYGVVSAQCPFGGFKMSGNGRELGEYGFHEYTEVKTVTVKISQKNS
# Procedure, shortened: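 Purified human ALDH1A1 (5 μg/mL) in […] pH 7.4 with 200 mM KCl and 4 mM DTT, plus test compound at 1000 ng/mL. Pre-incubated 10 min at 37 °C, then started with NAD or […] (1 mM) as the isozyme requires. Sampled at 0–60 min into H2SO4, acetonitrile-extracted, and parent and […] measured by LC-MS/MS. Inhibition arms used anti-ALDH1A1 antibody or disulfiram. Three independent experiments; rate normalised per μg enzyme.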
# [10] = preliminary experiments; cited from earlier work
# [11] = Lot 4 +7 days (7 day old blood stored at 4 °C), 10% RBCs
# [12] = mean over the lots of Table 1, 10% RBCs
compound,measurement,setting,value
"Cc1cc(N(CCOS(C)(=O)=O)CCOS(C)(=O)=O)ccc1C=O [BEN, 4-[bis[2-[(methylsulfonyl)-oxy]ethyl]amino]-2-methyl-benzaldehyde]",in vitro half-life in plasma,[1],22 min
same,antitumor activity,RXF-393,demonstrated antitumor activity
same,time by which the equilibrium between RBCs and plasma was complete,BEN blood partitioning,≤ 5 min
same,average plasma to whole blood partition ratio,"BEN blood partitioning; disulfiram 1 mM, BEN 1000 ng/mL, triplicate",1.25 ± 0.08
same,metabolism in liver microsomal fraction,CYP3A,undergoes N-dealkylation
same,ability of isoform to metabolize BEN,ALDH2,ALDH1A1 was the only isoform that showed the ability to metabolize BEN
same,activity in the NCI 60 cell line screen,[2],specific activity against renal carcinoma cells (RCC)
same,metabolism of BEN by lysed RBCs,"lysed RBCs; 10% RBCs lysed by freeze-thaw, no cofactor added",did not metabolize BEN
same,metabolism of BEN by lysed RBCs,lysed RBCs; 10% lysed RBCs + NADH 500 μM,restored the ability of lysed RBCs to metabolize BEN
same,metabolism of BEN by lysed RBCs,lysed RBCs; 10% lysed RBCs + NADPH 500 μM,partially restored the ability of lysed RBCs to metabolize BEN
same,BEN remaining,"RBCs [3]; 10% RBCs, after 6 hours",5%
same,BEN remaining,"RBCs [3]; 10% RBCs, after one hour",54%
same,BEN remaining,"RBCs [3]; no RBCs, after 6 hours",59%
same,BEN remaining,"RBCs [3]; no RBCs, after one hour",99%
same,conversion in whole blood,[4],rapidly converted to its carboxylic acid analogue (BA)
same,ability of isoform to metabolize BEN,ALDH5A1,ALDH1A1 was the only isoform that showed the ability to metabolize BEN
same,time after which the concentration of BEN was halved,RBCs [5],approximately 60 min
same,exposures observed,[6],14.5 ng/mL
same,starting concentrations that display linear metabolism,RBCs [7]; 10% RBCs,below 400 ng/mL
same,Cl,"RBCs [7]; Lot 1 human blood, 10% RBCs",0.333 mL/min
same,Km,"RBCs [7]; Lot 1 human blood, 10% RBCs",196.3 ng/mL
same,Vmax,"RBCs [7]; Lot 1 human blood, 10% RBCs",65.44 ng/mL^−1•min^−1•[10% RBC]^−1
same,Cl,"RBCs [7]; Lot 2 human blood, 10% RBCs",0.2736 mL/min
same,Km,"RBCs [7]; Lot 2 human blood, 10% RBCs",319.5 ng/mL
same,Vmax,"RBCs [7]; Lot 2 human blood, 10% RBCs",87.42 ng/mL^−1•min^−1•[10% RBC]^−1
same,Cl,"RBCs [7]; Lot 3 human blood, 10% RBCs",0.282 mL/min
same,Km,"RBCs [7]; Lot 3 human blood, 10% RBCs",256.2 ng/mL
same,Vmax,"RBCs [7]; Lot 3 human blood, 10% RBCs",72.27 ng/mL^−1•min^−1•[10% RBC]^−1
same,Cl,RBCs [7]; [11],0.1432 mL/min
same,Km,RBCs [7]; [11],699.6 ng/mL
same,Vmax,RBCs [7]; [11],100.2 ng/mL^−1•min^−1•[10% RBC]^−1
same,Cl,"RBCs [7]; Lot 4 human blood, 10% RBCs",0.1859 mL/min
same,Km,"RBCs [7]; Lot 4 human blood, 10% RBCs",609.8 ng/mL
same,Vmax,"RBCs [7]; Lot 4 human blood, 10% RBCs",113.4 ng/mL^−1•min^−1•[10% RBC]^−1
same,Cl,"RBCs [7]; Lot 5 human blood, 10% RBCs",0.1588 mL/min
same,Km,"RBCs [7]; Lot 5 human blood, 10% RBCs",481.8 ng/mL
same,Vmax,"RBCs [7]; Lot 5 human blood, 10% RBCs",76.5 ng/mL^−1•min^−1•[10% RBC]^−1
same,Cl,"RBCs [7]; Lot 6 human blood, 10% RBCs",0.1836 mL/min
same,Km,"RBCs [7]; Lot 6 human blood, 10% RBCs",371.2 ng/mL
same,Vmax,"RBCs [7]; Lot 6 human blood, 10% RBCs",68.16 ng/mL^−1•min^−1•[10% RBC]^−1
same,Average apparent Km,"RBCs [7]; human RBC, abstract",373 ng/mL
same,"Cl, Mean",RBCs [7]; [12],0.22 mL/min
same,"Vmax, Mean",RBCs [7]; [12],83.3 ng/mL^−1•min^−1•[10% RBC]^−1
same,ability of isoform to metabolize BEN,ALDH3A1,ALDH1A1 was the only isoform that showed the ability to metabolize BEN
same,exposures observed,[8],16 ng/mL
same,amount of BEN remaining,"RBCs [9]; control sample without inhibitor, 10% RBCs, BEN 1 μg/mL",0.5%
same,ability of isoform to metabolize BEN,"purified human ALDH1A1; purified ALDH1A1, BEN 1000 ng/mL",showed the ability to metabolize BEN
same,rate of disappearance of BEN,"purified human ALDH1A1; three independent experiments, 5 μg/mL purified enzyme, BEN 1000 ng/mL, 37 °C",0.172 ng/min/μg of enzyme and 0.224 ng/min/μg of enzyme and 0.154 ng/min/μg of enzyme
same,metabolism in cytosolic fraction,[10],oxidized
CCN(CC)C(=S)SSC(=S)N(CC)CC [disulfiram],inhibition of BEN metabolism (conversion of BEN to BA) in RBC,RBCs [9]; BEN 1 μg/mL,inhibited; also recorded: almost complete inhibition
same,inhibition of BEN metabolism by purified ALDH1A1,"purified human ALDH1A1; reaction mixture with 4 mM DTT, antibodies at 100x",did not inhibit
CC1=CC(=O)c2ccccc2C1=O [menadione],inhibition of BEN metabolism compared with vehicle control,"RBCs [9]; 3 mM menadione, 1.5% DMSO v:v, 10% RBCs",DMSO alone (1.5% DMSO v:v) caused the same extent of inhibition
same,inhibition of BEN metabolism (conversion of BEN to BA) in RBC,RBCs [9]; BEN 1 μg/mL,not inhibited; also recorded: only a partial inhibitory effect
